Experimental data reported in ChEMBL document CHEMBL1145462, “In vivo pharmacodynamic activity of the glycopeptide dalbavancin” (Antimicrob Agents Chemother, 2007).
Values after ≈ are worked out from the molar mass of the structure shown.

Legend:
Type in all cases: functional
Staphylococcus aureus [1] = test: Antibacterial activity against Staphylococcus aureus ATCC 25923 by microdilution method
How it was run: (§1)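 MIC and MBC were determined by CLSI broth microdilution, in duplicate on at least two occasions. Staphylococci were grown in Mueller-Hinton broth and agar; pneumococci were plated on sheep blood agar.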

Staphylococcus aureus [2] = test: Antibacterial activity against Staphylococcus aureus 33591 by microdilution method
How it was run: (§2)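 MICs in duplicate on at least two occasions by standard CLSI broth microdilution; S. aureus grown and quantified in Mueller-Hinton broth/agar.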

Staphylococcus aureus [3] = test: Antibacterial activity against Staphylococcus aureus 307109 by microdilution method; how it was run: as §1
Staphylococcus aureus [4] = test: Antibacterial activity against Staphylococcus aureus Smith by microdilution method; how it was run: as §2
Staphylococcus aureus [5] = test: Antibacterial activity against Staphylococcus aureus 31005 by microdilution method; how it was run: as §1

With `COc1cccc(OC)c1C(=O)N[C@@H]1C(=O)N2[C@@H]1SC(C)(C)[C@@H]2C(=O)O` [METHICILLIN] the MIC (Staphylococcus aureus [1]) was 0.12 µg/mL (≈ 0.315 µM), the MIC (Staphylococcus aureus [2]) was > 8 µg/mL and the MIC (Staphylococcus aureus [3]) was > 8 µg/mL. It also gave an MIC (Staphylococcus aureus [4]) of 0.12 µg/mL (≈ 0.315 µM) and an MIC (Staphylococcus aureus [5]) of 0.12 µg/mL (≈ 0.315 µM).
